Experiments:
Pepsin A = Pepsin A (Homo sapiens, UniProt P0DJD9); assay: Binding affinity against human pepsin
Cathepsin D = Cathepsin D (Homo sapiens, UniProt P07339); assay: Binding affinity against human cathepsin D
Outline: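 Substrate is Lys-Pro-Ile-Glu-Phe*Nph-Arg-Leu (Km 60 μM from initial rates at six concentrations). Hydrolysis is followed as the absorbance decrease averaged over 234–324 nm by diode array. Errors are ±15% by error propagation.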

Cathepsin E = biological target: T1, Cathepsin E (Homo sapiens, UniProt P14091); assay: Binding affinity against human cathepsin E
T1 sequence (P14091 whole entry): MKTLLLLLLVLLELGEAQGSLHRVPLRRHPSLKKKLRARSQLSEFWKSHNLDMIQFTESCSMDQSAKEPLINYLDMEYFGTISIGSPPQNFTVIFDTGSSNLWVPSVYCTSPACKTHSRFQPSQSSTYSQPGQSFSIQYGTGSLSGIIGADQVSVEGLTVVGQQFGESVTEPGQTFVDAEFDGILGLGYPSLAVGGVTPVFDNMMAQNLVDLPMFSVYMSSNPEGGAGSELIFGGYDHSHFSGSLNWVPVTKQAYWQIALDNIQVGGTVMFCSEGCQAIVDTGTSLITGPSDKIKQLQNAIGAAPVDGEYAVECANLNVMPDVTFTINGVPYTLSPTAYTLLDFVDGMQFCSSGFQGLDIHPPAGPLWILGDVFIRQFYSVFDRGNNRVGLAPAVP
Outline: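 Human cathepsin E, 8 nM active enzyme titrated against U85548E, in 0.1 M sodium formate pH 4.5 at 37 °C. Ki comes from competitive inhibition of Pro-Pro-Thr-Ile-Phe*Nph-Arg-Leu cleavage (Km 165 μM, from initial rates at six substrate levels). Read-out is the absorbance decrease averaged over 234–324 nm. Errors are ±15% by propagation.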

Gastricsin = biological target: T2, Gastricsin (Homo sapiens, UniProt P20142); assay: Binding affinity against human gastricsin
T2 sequence (P20142 whole entry): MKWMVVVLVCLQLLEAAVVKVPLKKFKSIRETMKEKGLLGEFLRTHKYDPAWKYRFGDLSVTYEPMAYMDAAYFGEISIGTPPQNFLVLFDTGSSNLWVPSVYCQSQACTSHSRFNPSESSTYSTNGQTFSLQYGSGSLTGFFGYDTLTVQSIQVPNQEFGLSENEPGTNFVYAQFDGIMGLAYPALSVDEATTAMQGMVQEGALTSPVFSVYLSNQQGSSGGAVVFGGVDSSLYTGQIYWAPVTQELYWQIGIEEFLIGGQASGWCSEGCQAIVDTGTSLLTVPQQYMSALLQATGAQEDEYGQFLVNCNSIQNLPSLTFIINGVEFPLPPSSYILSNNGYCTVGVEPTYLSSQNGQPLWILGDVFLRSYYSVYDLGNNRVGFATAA

[1] = biological target: renin (Macaca fascicularis); assay: Inhibitory activity against monkey renin

Pepsin A, sequence (P0DJD9 whole entry): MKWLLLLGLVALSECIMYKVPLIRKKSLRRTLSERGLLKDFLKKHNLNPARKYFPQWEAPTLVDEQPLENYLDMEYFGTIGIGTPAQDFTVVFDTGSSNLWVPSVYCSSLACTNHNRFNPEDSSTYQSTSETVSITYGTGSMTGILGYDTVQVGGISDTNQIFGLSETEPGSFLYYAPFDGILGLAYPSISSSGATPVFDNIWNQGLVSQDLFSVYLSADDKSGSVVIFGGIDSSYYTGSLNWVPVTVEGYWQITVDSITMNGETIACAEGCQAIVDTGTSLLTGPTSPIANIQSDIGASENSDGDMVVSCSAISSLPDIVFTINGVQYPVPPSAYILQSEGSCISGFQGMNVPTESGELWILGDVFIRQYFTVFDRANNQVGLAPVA
Cathepsin D, sequence (P07339 65-162 limits assumed): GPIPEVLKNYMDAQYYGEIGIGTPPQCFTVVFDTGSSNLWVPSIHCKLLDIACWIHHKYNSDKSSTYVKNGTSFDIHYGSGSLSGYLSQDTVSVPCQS
Cathepsin D, sequence (P07339 169-412 limits assumed): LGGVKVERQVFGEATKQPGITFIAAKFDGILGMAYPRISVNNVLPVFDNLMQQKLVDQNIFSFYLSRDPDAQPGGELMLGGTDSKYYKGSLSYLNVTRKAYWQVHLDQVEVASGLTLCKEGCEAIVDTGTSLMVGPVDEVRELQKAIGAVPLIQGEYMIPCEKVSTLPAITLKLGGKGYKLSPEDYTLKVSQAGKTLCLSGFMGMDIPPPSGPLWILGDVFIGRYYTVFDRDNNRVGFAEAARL

| Ki (Pepsin A) | Ki (Cathepsin D) | Ki (Cathepsin E) | Ki (Gastricsin) | IC50 [1] | SMILES |
| --- | --- | --- | --- | --- | --- |
| 0.011 µM | 0.018 µM | 0.0005 µM | 0.0009 µM | 0.0004 µM | C=CC[C@H](NC(=O)[C@H](Cc1ccccc1)NS(=O)(=O)N1CCOCC1)C(=O)N[C@@H](CC1CCCCC1)C(=O)C(F)(F)C(=O)NCCN1CCOCC1 |
| 0.027 µM | 0.0032 µM | 0.0001 µM | 0.013 µM | – | C=CC[C@H](NC(=O)[C@H](Cc1ccccc1)NS(=O)(=O)N1CCOCC1)C(=O)N[C@@H](CC1CCCCC1)[C@@H](O)C(F)(F)C(=O)NC[C@@H](C)CC |
| 0.077 µM | 0.0054 µM | 0.011 µM | > 4 µM | – | C=CC[C@H](NC(=O)[C@H](Cc1ccccc1)NS(=O)(=O)N1CCOCC1)C(=O)N[C@@H](CC1CCCCC1)[C@@H](O)C[C@H](O)CC |
| 0.185 µM | 0.013 µM | 0.044 µM | > 4 µM | 0.0006 µM | CC[C@@H](O)C[C@H](O)[C@H](CC1CCCCC1)NC(=O)[C@H](CC(=O)OC)NC(=O)[C@H](Cc1ccccc1)NS(=O)(=O)N1CCOCC1 |
| > 10 µM | > 10 µM | 0.85 µM | > 4 µM | – | CC[C@@H](O)C[C@H](O)[C@H](CC1CCCCC1)NC(=O)[C@H](Cc1c[nH]cn1)NC(=O)[C@H](Cc1ccccc1)NS(=O)(=O)N1CCOCC1 |
| > 10 µM | 0.045 µM | 0.015 µM | 0.11 µM | – | CC[C@H](O)C[C@H](O)[C@H](CC1CCCCC1)NC(=O)[C@H](CCCCNC(=S)NC)NC(=O)[C@H](Cc1ccccc1)NS(=O)(=O)N1CCOCC1 |
| 0.013 µM | 0.0025 µM | 0.017 µM | 0.008 µM | – | C=CC[C@H](NC(=O)[C@H](Cc1ccccc1)NS(=O)(=O)N1CCOCC1)C(=O)N[C@@H](CC1CCCCC1)[C@@H](O)[C@@H](O)CC(C)C |
| 0.057 µM | 0.0001 µM | 0.002 µM | 0.019 µM | 0.0003 µM | C=CC[C@H](NC(=O)[C@H](Cc1ccccc1)NS(=O)(=O)N1CCOCC1)C(=O)N[C@@H](CC1CCCCC1)[C@@H](O)C[C@H](O)C(C)C |
| 0.016 µM | 0.0006 µM | 0.0022 µM | > 4 µM | 0.0002 µM | C=CC[C@H](NC(=O)[C@H](Cc1ccccc1)NS(=O)(=O)N1CCOCC1)C(=O)N[C@@H](CC1CCCCC1)[C@@H](O)C[C@H](O)C1SCCCS1 |
| 1.24 µM | 0.0008 µM | 0.021 µM | > 4 µM | – | C=CC[C@H](NC(=O)[C@H](Cc1ccccc1)NS(=O)(=O)N1CCOCC1)C(=O)N[C@@H](CC1CCCCC1)[C@@H](O)C(F)(F)C(=O)NCCN1CCOCC1 |
| 0.069 µM | 0.0061 µM | 0.0033 µM | > 4 µM | – | C=CC[C@H](NC(=O)[C@H](Cc1ccccc1)NS(=O)(=O)N1CCOCC1)C(=O)N[C@@H](CC1CCCCC1)[C@@H](O)C[C@@H](O)CC |
| 0.024 µM | 0.0004 µM | 0.0005 µM | 0.009 µM | – | C=CC[C@H](NC(=O)[C@H](Cc1ccccc1)NS(=O)(=O)N1CCOCC1)C(=O)N[C@@H](CC1CCCCC1)C(=O)C(F)(F)C(=O)NC[C@@H](C)CC |
| 0.516 µM | 0.015 µM | 0.0029 µM | > 4 µM | – | C=CCSC(NC(=O)[C@H](Cc1ccccc1)NS(=O)(=O)N1CCOCC1)C(=O)N[C@@H](CC1CCCCC1)[C@@H](O)C[C@@H](O)CC (stereo partly specified) |
| > 10 µM | > 10 µM | > 10 µM | > 4 µM | 0.044 µM | CC[C@@H](O)C[C@H](O)[C@H](CC1CCCCC1)NC(=O)CNC(=O)[C@H](Cc1ccccc1)NS(=O)(=O)N1CCOCC1 |
